Assay results pooled from the literature.
Lines come from different studies, so protocols differ.
Target: Serine/threonine-protein kinase TAO1 (TAOK1, Homo sapiens, UniProt Q7L7X3)
One construct used (Q7L7X3 1-1001): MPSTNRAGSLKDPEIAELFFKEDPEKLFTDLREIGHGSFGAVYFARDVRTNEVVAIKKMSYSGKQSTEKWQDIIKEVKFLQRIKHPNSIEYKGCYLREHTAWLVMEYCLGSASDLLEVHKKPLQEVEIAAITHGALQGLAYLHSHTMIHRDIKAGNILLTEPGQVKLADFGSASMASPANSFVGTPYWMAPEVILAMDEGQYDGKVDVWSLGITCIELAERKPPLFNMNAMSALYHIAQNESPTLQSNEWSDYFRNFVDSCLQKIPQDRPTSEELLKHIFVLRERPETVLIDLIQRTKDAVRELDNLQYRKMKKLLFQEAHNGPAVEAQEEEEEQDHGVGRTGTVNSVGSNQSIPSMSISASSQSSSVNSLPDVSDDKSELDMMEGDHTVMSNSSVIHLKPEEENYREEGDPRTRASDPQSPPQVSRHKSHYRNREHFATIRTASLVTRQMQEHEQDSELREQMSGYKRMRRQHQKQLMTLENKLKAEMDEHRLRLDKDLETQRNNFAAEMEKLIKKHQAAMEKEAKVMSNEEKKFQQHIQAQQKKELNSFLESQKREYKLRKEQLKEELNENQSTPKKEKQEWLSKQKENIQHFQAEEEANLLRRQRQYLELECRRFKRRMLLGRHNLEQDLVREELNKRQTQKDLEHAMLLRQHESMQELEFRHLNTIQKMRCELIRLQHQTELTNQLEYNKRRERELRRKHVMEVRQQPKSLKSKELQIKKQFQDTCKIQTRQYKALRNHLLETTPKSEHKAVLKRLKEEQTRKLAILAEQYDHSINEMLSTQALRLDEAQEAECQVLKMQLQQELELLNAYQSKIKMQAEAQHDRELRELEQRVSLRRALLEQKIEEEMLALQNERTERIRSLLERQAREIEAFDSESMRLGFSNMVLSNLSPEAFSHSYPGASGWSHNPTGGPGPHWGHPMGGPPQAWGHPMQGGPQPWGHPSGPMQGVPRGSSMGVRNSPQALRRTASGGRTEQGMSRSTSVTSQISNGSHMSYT

Cn1c(=O)n(-c2ccc(C(C)(C)C#N)cc2)c2c3cc(-c4cnc5ccccc5c4)ccc3ncc21  remaining activity (enzyme activity, inhibitor; 10 µM): 81%
O=C(Nc1cnn(-c2csc(C(=O)NC3COC3)c2)c1)Nc1ccccc1Cl  remaining activity (enzyme activity, inhibitor; 5 µM): 122%
Cc1ccc(C(=O)NCc2ccsc2)cc1C#Cc1cn(C(C)C)c2ncnc(N)c12  activity vs control (enzyme activity, inhibitor; 1 µM): 48%
FC(F)c1nc2ccccc2n1-c1nc(N2CCOCC2)nc(N2CCOCC2)n1  remaining activity (enzyme activity, inhibitor; 10 µM): 93%
COc1cc(Nc2cnc(C#N)c(O[C@H](C)CN(C)C)n2)ncc1-c1cnn(C)c1  remaining activity (enzyme activity, inhibitor, radiometric; 10 µM): 75%
CNC(=O)c1cc(Oc2ccc(NC(=O)Nc3ccc(Cl)c(C(F)(F)F)c3)cc2)ccn1  remaining signal (cell-free assay; 0.5 µM): 82%
CN1CC(Oc2cnc(C#N)cc2-c2ccn3nc(NC(=O)C4CC4)cc3c2)C1  inhibition (enzyme activity, inhibitor; 1 µM): -1%
CS(=O)(=O)c1cc(C2(NC(=O)c3cncc4c3cnn4-c3ccc(F)cc3)CC2)ccn1  remaining binding (cell-free assay, competition with immobilised ligand; 1 µM): 94%
Cc1cc(NC(=O)c2cccc3cc(-c4cccc5[nH]nc(N)c45)ccc23)ccc1F  activity vs control (enzyme activity, inhibitor; 0.1 µM): 103%
O=C1NC(=O)c2cc(Nc3ccc(F)cc3)c(Nc3ccc(F)cc3)cc21  remaining signal (cell-free assay; 0.5 µM): 90.3%
O=C(N1CCS(=O)(=O)CC1)N1C[C@H](c2ccc(OC(F)(F)F)cc2)C[C@H](c2nc(C3CC3)no2)C1  remaining binding (cell-free assay, competition with immobilised ligand; 1 µM): 100%
Cc1ccc(NC(=O)c2ccc(C)c(C(F)(F)F)c2)cc1C#Cc1nn(C2CCC(O)CC2)c2ncnc(N)c12 (centres unmarked)  remaining signal (cell-free assay; 10 µM): 18%
Cc1nc(C2CCN(C(=O)c3ccc(OC(F)(F)F)cc3N)CC2)c2ncc(N3CCN(C)CC3)cc2n1  remaining binding (cell-free assay, competition with immobilised ligand; 1 µM): 100%
FC(F)(F)Oc1cccc(-c2cnc3ccc(-c4ccncc4)nn23)c1  activity vs control (enzyme activity, inhibitor, radiometric; 5 µM): 87%
COc1cc(-c2cn(C3CCc4ccccc4N(CC(F)(F)F)C3=O)nn2)ccc1-n1ccc(C)n1 (centres unmarked)  remaining binding (cell-free assay, competition with immobilised ligand; 1 µM): 92%
Nc1nc(Nc2ccc(S(N)(=O)=O)cc2)sc1C(=O)c1ccccc1[N+](=O)[O-]  inhibition (enzyme activity, inhibitor; 0.1 µM): 60 to 66%
C[C@H](c1ccnc(Nc2nc3ccc(-c4cc(N(C)C)ncn4)cc3[nH]2)c1)N1CCN(C(=O)CC(F)(F)F)CC1  remaining binding (cell-free assay, competition with immobilised ligand; 0.1 µM): 100%
Cc1ccc(C(=O)Nc2ccc(CN3CCN(C)CC3)c(C(F)(F)F)c2)cc1C#Cc1cnc2cccnn12  remaining activity (enzyme activity, inhibitor; 23.5 nM): 67%
CNC(=O)Nc1ccc2c(c1)CC[C@@]21OC(=O)N(CC(=O)N(Cc2ccc(F)cc2)[C@@H](C)C(F)(F)F)C1=O  remaining binding (cell-free assay, competition with immobilised ligand; 1 µM): 94%
CCN(CC)CCNC(=O)c1c(C)[nH]c(/C=C2\C(=O)Nc3ccc(F)cc32)c1C  remaining signal (cell-free assay; 0.5 µM): 71.5%
